From PubChem
Only some compounds are listed: those with a hit (about 4.1% of all), similar ones and a draw of the others.
KCC2 mod: modulators of human KCC2 chloride dependent transport | B-score of Tl+ flux slope (higher = more flux/activation; lower = inhibition) at 10 µM | AID 1456 | KCC2 cells, thallium flux FluoZin-2 fluorescence | 2.2% of 190,000 active | Q9H2X9;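 active = thallium flux slope and its plate-corrected score both differing from the plate sample mean at a set confidence after two filtering rounds, in either direction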;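 also: slope of fluorescence scaled to starting intensity during 10 to 20 s after thallium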
KCNK9 block: blocks the human KCNK9 two-pore domain potassium channel. HEK293 KCNK9, FluxOR thallium flux fluorescence; hits give low values. 1.2% of 310,000 active. B-score at 10 µM;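 active = ratio B-score over 3 SD below the library mean, with starting fluorescence within 5 SD of its mean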;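 also: negative B-score means less thallium flux so channel inhibition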
Target sequence (Q9NPC2 whole entry, looked up, the tested form may be a part): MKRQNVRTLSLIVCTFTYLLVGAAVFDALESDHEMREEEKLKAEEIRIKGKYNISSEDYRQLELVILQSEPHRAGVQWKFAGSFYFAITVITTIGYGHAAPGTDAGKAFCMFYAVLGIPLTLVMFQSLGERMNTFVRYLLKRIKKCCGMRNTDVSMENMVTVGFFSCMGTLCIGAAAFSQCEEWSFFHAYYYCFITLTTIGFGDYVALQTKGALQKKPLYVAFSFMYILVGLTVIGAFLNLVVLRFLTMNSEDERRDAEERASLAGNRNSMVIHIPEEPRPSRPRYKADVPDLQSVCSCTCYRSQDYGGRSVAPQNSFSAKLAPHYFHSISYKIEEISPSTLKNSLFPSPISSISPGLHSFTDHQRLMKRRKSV
hERG rescue: hERG (human) protection from proarrhythmic block; CHO-hERG, FluxOR thallium flux, dofetilide IC70 present; activation (rescue from dofetilide block), less the hit threshold, % at 10 µM; 0.51% of 310,000 active; AID 1511;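 active = activation above the mean of controls blocked by dofetilide plus 5 SD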;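 also: thallium influx through hERG after potassium depolarization seen as dye fluorescence rise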
KCNK3 block: human KCNK3 channel inhibition, primary screen; O14649; CHO-KCNK3 thallium flux, FluxOR fluorescence; hits give low values; B-score at 10 µM; 0.84% of 340,000 active;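 active = B-score under library mean minus 4 SD, starting fluorescence ratio at most library mean plus 5 SD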;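 also: more negative B-score means stronger inhibition of thallium flux through KCNK3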
Target sequence (O14649 whole entry, looked up): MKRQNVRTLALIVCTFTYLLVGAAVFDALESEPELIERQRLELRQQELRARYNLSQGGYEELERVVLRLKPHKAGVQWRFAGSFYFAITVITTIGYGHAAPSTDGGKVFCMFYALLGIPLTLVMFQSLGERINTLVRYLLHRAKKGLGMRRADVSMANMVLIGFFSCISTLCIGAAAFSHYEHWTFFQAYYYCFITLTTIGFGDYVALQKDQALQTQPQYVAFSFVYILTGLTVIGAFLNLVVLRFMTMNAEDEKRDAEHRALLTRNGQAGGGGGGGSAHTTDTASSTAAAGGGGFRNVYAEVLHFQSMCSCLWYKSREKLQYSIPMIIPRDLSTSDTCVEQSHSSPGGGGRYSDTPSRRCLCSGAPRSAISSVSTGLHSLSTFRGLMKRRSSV
KCNQ1 block: inhibitors of human KCNQ1 potassium channel; 1.3% of 310,000 active; AID 2642; CHO-K1 KCNQ1, FluxOR thallium flux fluorescence; hits give high values; B-score at 10 µM;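 active = compounds whose thallium flux B-score, printed positive for inhibition, exceeds three library SD while starting fluorescence stays within three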;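 also: channel opened by potassium depolarization with thallium stimulus after 20 min compound exposure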
KCNQ1 act: human KCNQ1 channel potentiation or activation; P51787; CHO-K1 KCNQ1, thallium flux FluxOR fluorescence; hits give high values; B-score at 10 µM; 0.35% of 310,000 active; AID 2648;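 active = fluorescence ratio B-score, a plate-corrected score, at least three library SD, with initial intensity B-score within 5 SD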
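Test system: CHO-K1 cells stably expressing KCNQ1 / Medium: assay buffer / Also added: depolarizing K+/Tl+ stimulus, K2SO4 and Tl2SO4 each 12.5 mM in 5x stock / Incubation: 90 min dye loading and 20 min compound exposure, both at room temperature / Signal: thallium influx via FluxOR fluorescence, kinetic imaging / Evaluation: B score of baseline-normalized fluorescence ratio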
KCC2 secondary: confirmation of human KCC2 transport modulators; shares compounds with KCC2 mod; normalised thallium flux (F/F0 slope) at 10 µM; HEK293-KCC2, thallium flux, FluoZin2 fluorescence; hits give high values; 15% of 3,700 active; AID 1713;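 active = thallium flux slope above the same plate's solvent-only control mean plus 3 SD; inconclusive = the two replicate wells disagree; inactive = no significant difference from solvent-only control wells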
KCC2 bumet counter: thallium flux despite bumetanide block in KCC2 cells, secondary assay 3. shares compounds with KCC2 mod. HEK293-KCC2 + bumetanide/ouabain, thallium flux FluoZin2; hits give high values. normalized thallium flux at 10 µM. 49% of 3,700 active. AID 1714;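 active = thallium entry rate above the same plate's blocked-transporter control wells by more than 3 SD; inconclusive = the two repeat wells disagree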;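 also: raw slope of fluorescence over initial fluorescence between 10 and 20 s after thallium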
KCC2 sec2: KCC2 (human) modulation, second secondary assay | HEK293-KCC2, thallium flux FluoZin2 fluorescence; actives lie on both sides; F/F0 rise rate, 10–20 s post-thallium | AID 1715 | normalized thallium flux at 10 µM | shares compounds with KCC2 mod | 23% of 3,700 active;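 active = thallium flux slope more than 3 SD above or below the plate's solvent-only control mean, mostly below; inconclusive = the two repeat wells disagreed; inactive = no significant shift from solvent-only controls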;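 also: raw slope with 0.1% DMSO as baseline and bumetanide as block control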
HEK counter1: acts in parental HEK cells, KCC2 counter-screen. shares compounds with KCC2 mod. thallium flux rate (normalised fluorescence) at 10 µM. 46% of 3,700 active. HEK293 parental cells, thallium flux FluoZin2, ouabain; baseline-ratio fluorescence slope, 10–20 s after thallium;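 active = thallium flux rate significantly above the same plate's solvent-only control wells, beyond their mean plus 3 SD; inconclusive = the two replicate wells gave conflicting results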
KCC2 retest ouab: modulates human KCC2 on retest with ouabain; shares compounds with KCC2 mod; HEK293-KCC2, thallium flux FluoZin2 fluorescence; bidirectional: low = inhibitor, high = activator; raw Tl+ flux slope (below DMSO = inhibition, above = activation) at 10 µM; 48% of 3,700 active; AID 1717;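 active = thallium flux slope beyond 3 SD from same-plate DMSO control mean in most replicates, usually higher, sometimes lower; inconclusive = repeat tests gave conflicting results; inactive = no significant difference from controls in most replicates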;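 also: slope of initial-normalized fluorescence between seconds 10 and 20 after thallium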
HEK293 Tl flux2: counter-screen for KCC2 modulators: effect in parental HEK293 cells. 33% of 3,700 active. shares compounds with KCC2 mod. thallium flux slope at 10 µM. thallium flux FluoZin-2 fluorescence slope;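 active = thallium flux slope above the same plate's solvent-control mean plus 3 SD in both duplicate wells; inconclusive = duplicate wells that disagreed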;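 also: run without ouabain in cells lacking the KCC2 cotransporter; slope of fluorescence scaled to its starting value between 10 and 20 s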
KCNQ1 block val: confirmation of human KCNQ1 potassium channel inhibitors; inhibition, % at 10 µM; AID 588353; KCNQ1 cell line, FluxOR thallium flux fluorescence; 93% of 1,600 active; shares compounds with KCNQ1 block;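 active = primary screen active, with duplicate mean exceeding buffer control mean plus 3 SD of buffer wells, cut at about 28% in these data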;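 also: 0% = buffer control ratio and 100% = XE991 inhibitor control ratio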
CHO KCNQ1 ctr: activity in parental CHO cells lacking KCNQ1 | shares compounds with KCNQ1 block | parental CHO-K1, FluxOR thallium flux fluorescence ratio; hits give low values; zero means no signal rise above baseline | fluorescence ratio (Tl flux) at 10 µM | 21% of 1,600 active;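 active = mean of duplicate thallium-flux fluorescence ratios in parental host cells more than 5 SD below the buffer control mean, cut at about 0.38 in these data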;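 also: ratio is peak minus minimum fluorescence divided by baseline fluorescence; actives read low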
KCNQ1 APC inh: human KCNQ1 inhibition validated by electrophysiology. shares compounds with KCNQ1 block. KCNQ1-CHO cells, automated patch clamp current. calls only at 10 µM. 20% of 490 active;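 active = KCNQ1 current drop exceeding 3 SD of negative control wells, seen in both duplicate runs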;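 also: steady state current during a 2 s step from -80 to +40 mV; negative values mean current inhibition and positive values mean potentiation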
KCNQ2 inh: selectivity of KCNQ1 inhibitors: inhibition of rat KCNQ2 channel; inhibition, % at 10 µM; AID 651746; 71% of 1,600 active; KCNQ2 cells, FluxOR thallium flux fluorescence; shares compounds with KCNQ1 block;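 active = mean percent inhibition of the KCNQ2 thallium signal more than 5 SD above the buffer-only control wells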;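 also: KCNQ2 expressed in CHO cells; 0% = buffer control wells and 100% = XE-991 inhibitor control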
KCNQ1 KCNE1 spec: selectivity of KCNQ1 inhibitors: inhibition of human KCNQ1/KCNE1 channel. shares compounds with KCNQ1 block. KCNQ1/KCNE1 cells, FluxOR thallium flux fluorescence. inhibition, % at 10 µM. 77% of 1,600 active;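 active = mean percent inhibition of duplicate wells above the buffer-only control mean plus 3 SD of those controls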;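 also: 0% = buffer only wells and 100% = XE-991 inhibitor control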
The depositor's hits bear a star; i = inactive; ? = inconclusive; nt = no result shown; + = active, no number.

SMILES	KCC2 mod	KCNK9 block	hERG rescue	KCNK3 block	KCNQ1 block	KCNQ1 act	KCC2 secondary	KCC2 bumet counter	KCC2 sec2	HEK counter1	KCC2 retest ouab	HEK293 Tl flux2	others
CCOC(=O)N1CCN(C(=O)c2ccccc2NC(=O)COc2ccccc2C)CC1	-3.3*	i	-28	i	i	i	0.0071	0.0049	0.025*	0.0082	0.018	0.01
Nc1nc2c(s1)CCc1ccccc1-2	nt	i	-2	i	i	i	nt	nt	nt	nt	nt	nt
CC(=O)N1c2ccc(S(=O)(=O)NCCC(=O)Nc3ccc(C)cn3)cc2CC1C (stereo not drawn)	nt	i	-10	i	i	i	nt	nt	nt	nt	nt	nt
CCOc1ncccc1C(=O)OCc1cccc([N+](=O)[O-])c1	-0.23	i	-7	i	i	i	nt	nt	nt	nt	nt	nt
O=C(O)CC(NC(=O)Cc1ccc(Cl)cc1)c1ccco1 (stereo not drawn)	-3.4*	i	-8	nt	i	i	0.018	0.0042	0.031	0.0077	0.016	0.011
NC(=O)CC(NC(=O)c1ccccc1)c1ccc(N2CCN(c3ccccn3)CC2)c([N+](=O)[O-])c1 (stereo not drawn)	nt	i	-8	i	i	i	nt	nt	nt	nt	nt	nt
COc1ccc(/C=C(/Sc2nnc(-c3ccc(Cl)cc3)o2)C(=O)O)cc1	-0.8	i	-13	i	i	i	nt	nt	nt	nt	nt	nt
Nc1nc(SCC(=O)Nc2ccc(Cl)cn2)n[nH]1	13*	i	-7	i	i	i	0.011	0.0061	0.031	0.0085	0.018	0.011
CC(=O)NCCn1c(SCC(=O)NCCC(C)C)nc2ccccc2c1=O	nt	i	-9	i	i	i	nt	nt	nt	nt	nt	nt
O=C(NC(=S)NC1CCCc2ccccc21)c1ccco1 (stereo not drawn)	63*	i	8.7*	i	i	16*	0.03*	0.17*	0.046*	0.097*	0.11*	0.035*
O=C(COC(=O)c1ccc2c(c1)OCCO2)NCCc1ccccc1	nt	nt	nt	i	nt	nt	nt	nt	nt	nt	nt	nt
Nc1ccccc1C#Cc1cnccn1	nt	i	-3	i	i	i	nt	nt	nt	nt	nt	nt
Cc1nn(C)c(C)c1/C=C1/SC(=S)NC1=O	-4*	i	-8	i	i	i	0.01	0.0056	0.026*	0.0079	0.014*	0.011
COc1ccc(N2CC(C)Cn3c2nc2c3c(=O)n(Cc3ccc(F)cc3)c(=O)n2C)c(OC)c1 (stereo not drawn)	nt	i	-6	i	i	i	nt	nt	nt	nt	nt	nt
CNC(=S)N/N=C/c1ccccc1Cl	2.1	i	-7	i	i	i	nt	nt	nt	nt	nt	nt
O=C(Nc1ccc(S(=O)(=O)NCc2ccccc2)cc1)c1ccccc1[N+](=O)[O-]	-6.6*	i	-2	i	i	i	0.0058	0.0052	0.025*	0.0081	?	0.011
COc1ccccc1N1C(=O)CSC1=NC(=O)c1ccccc1	-0.25	i	-6	i	i	i	nt	nt	nt	nt	nt	nt
CC(C)Cn1c(-c2csc(C(C)C)c2)n[nH]c1=S	21*	i	-8	i	i	i	0.015*	0.08*	0.035	0.032*	0.056*	0.012*
O=C(CCC1CCCN(Cc2ccncc2)C1)NCc1ccc(F)c(F)c1 (stereo not drawn)	-0.075	i	-5	i	i	i	nt	nt	nt	nt	nt	nt
COc1cccc(C2=NN(C(=O)c3ccc(C)o3)C(O)(C(F)(F)F)C2)c1 (stereo not drawn)	0.49	i	-16	i	i	i	nt	nt	nt	nt	nt	nt
CN(CC(=O)N1CC(=O)N(CCc2ccccc2)C(=O)C1)S(=O)(=O)c1cccc2nsnc12	-4*	i	-13	i	i	i	0.0058	0.0056*	?	0.0085	?	0.012
COc1ccc(NC(=O)C#Cc2ccccc2)cc1OC	nt	i	-5	i	i	i	nt	nt	nt	nt	nt	nt
O=C(CSCc1ccccc1)Nc1ccc(S(=O)(=O)Nc2ncccn2)cc1	nt	i	-7	i	i	i	nt	nt	nt	nt	nt	nt
O=C(NCCOc1ccc(F)cc1)c1ccccc1SCc1ccccc1	-5.4*	i	-25	i	7*	i	0.0051	?	0.019*	0.0059*	0.012*	0.0089	KCNQ1 block val=102*;CHO KCNQ1 ctr=0.48;KCNQ1 APC inh=+;KCNQ2 inh=106%*;KCNQ1 KCNE1 spec=169%*
CCCc1c(-c2ccc(O)cc2)nn(-c2ccc(O)cc2)c1-c1ccc(O)cc1	-2.5*	i	-36	-9*	13*	i	0.0072	0.0046	0.033	?	0.019	0.01	KCNQ1 block val=146*;CHO KCNQ1 ctr=0.25*;KCNQ2 inh=i;KCNQ1 KCNE1 spec=+
COc1ccc(C2C3C=CCC(c4cccc(-c5ccc(C)cc5)c4)C3C(=O)N2Cc2ccccc2)cc1Cl (stereo not drawn)	0.76	i	-12	i	i	i	nt	nt	nt	nt	nt	nt
Cc1ccc(Cl)cc1N1CCN(S(=O)(=O)c2ccc3[nH]c(=O)c(=O)[nH]c3c2)CC1	-0.075	i	-4	i	i	i	nt	nt	nt	nt	nt	nt
CNC(=O)NC(=O)C(NC1CCCc2ccccc21)c1ccccc1 (stereo not drawn)	nt	i	-8	i	i	i	nt	nt	nt	nt	nt	nt
CCCc1cc(-c2n[nH]c(=S)n2CC)cs1	nt	i	-4	i	i	i	0.013*	0.02*	0.031	0.014*	0.026	0.012*
